Activity calls are given as the source filed them.
Legend:
[1] = target: Cholinesterase (Homo sapiens, UniProt P06276); experiment: Inhibition of human BChE using butyrylthiocholineiodide as substrate measured for 5 mins by Ellman's method
Outline: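 Human BChE at about 1 nM was preincubated for 5 min at 20 °C with compound and Ellman's reagent in 0.1 M phosphate buffer, pH 8.0, with 1% final DMSO. The reaction was started with butyrylthiocholine iodide and A412 read for 1 min from initial rates. Activity was corrected by an enzyme-free buffer blank. IC50 was fitted from at least seven concentrations.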

[2] = system: Mus musculus; experiment: Anti-amnesic activity in CD-1 mouse model of scopolamine-induced memory impairment assessed as step-through latency time to enter dark compartment in retention trail on day 2 at 10 to 30 mg/kg, ip administered 60 mins before trail by passive avoidance test; format: functional, organism-based; conditions: dose 10-30 mg/kg
Outline: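 CD-1 mice, passive avoidance: scopolamine 1 mg/kg s.c. in 0.9% saline 30 min before trial; test article suspended in 1% Tween 80, i.p. 60 min before trial (controls 1% Tween 80 i.p.). Acquisition trial: 30 s in lit compartment, gate opened, step-through latency to dark chamber recorded; retention trial 24 h later. n = 8–9.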

[3] = system: Mus musculus; experiment: Cognitive enhancing effect in C57BL/6J mouse model of scopolamine-induced memory impairment model assessed as escape latency time at 10 to 30 mg/kg, ip administered for 7 days and 60 mins before trail by Morris water maze test relative to control; format: functional, organism-based; conditions: dose 10-30 mg/kg, time 7.0 day
[4] = system: Mus musculus; experiment: Cognitive enhancing effect in intraperitoneally dosed C57BL/6J mouse model of scopolamine-induced memory impairment assessed as enhancement of long-term memory retrieval by measuring latency time to find former escape box location in acquisition phase measured on day 12 by Barnes maze test; format: functional, organism-based
Outline: (§1)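 C57BL/6J mice, Barnes maze: scopolamine 1 mg/kg s.c. 30 min before first daily trial; compound in 1% Tween 80 i.p. 60 min before, daily during 4-day acquisition (four trials/day, 15-min intervals). Drug-off probe day 5 (short-term) and day 12 (long-term): escape box removed, 90 s exploration, latency to former box location and primary errors recorded. n = 7–9; one-way ANOVA, Dunnett's.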

[5] = Neurotoxicity in mouse assessed as effect in locomotor activity at 30 mg/kg, ip measured up to 60 mins by rotarod test; format: toxicity, organism-based; conditions: in vivo, 1 h
Outline: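 Mice trained 3 consecutive days on rotarod (2 cm rod, 18 rpm); 24 h later dosed i.p. with 30 mg/kg in 1% Tween 80 or vehicle, tested after 60 min at 6, 18 and 24 rpm. Motor impairment defined as failure to stay on for 60 s; expressed as mean time on rod.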

[6] = system: Mus musculus; experiment: Cognitive enhancing effect in intraperitoneally dosed C57BL/6J mouse model of scopolamine-induced memory impairment assessed as enhancement of learning abilities and working memory by measuring escape latency time to reach target in acquisition phase measured on day 5 by Barnes maze test; format: functional, organism-based; outline: as §1
[7] = system: Mus musculus; experiment: Cognitive enhancing effect in intraperitoneally dosed C57BL/6J mouse model of scopolamine-induced memory impairment assessed as enhancement of short-term memory retrieval by measuring latency time to find former escape box location in acquisition phase measured on day 5 by Barnes maze test; format: functional, organism-based; outline: as §1
[8] = target: Acetylcholinesterase (Homo sapiens, UniProt P22303); experiment: Inhibition of human AChE using acetylthiocholine iodide as substrate measured for 5 mins by Ellman's method
Chain of Acetylcholinesterase (P22303 whole entry): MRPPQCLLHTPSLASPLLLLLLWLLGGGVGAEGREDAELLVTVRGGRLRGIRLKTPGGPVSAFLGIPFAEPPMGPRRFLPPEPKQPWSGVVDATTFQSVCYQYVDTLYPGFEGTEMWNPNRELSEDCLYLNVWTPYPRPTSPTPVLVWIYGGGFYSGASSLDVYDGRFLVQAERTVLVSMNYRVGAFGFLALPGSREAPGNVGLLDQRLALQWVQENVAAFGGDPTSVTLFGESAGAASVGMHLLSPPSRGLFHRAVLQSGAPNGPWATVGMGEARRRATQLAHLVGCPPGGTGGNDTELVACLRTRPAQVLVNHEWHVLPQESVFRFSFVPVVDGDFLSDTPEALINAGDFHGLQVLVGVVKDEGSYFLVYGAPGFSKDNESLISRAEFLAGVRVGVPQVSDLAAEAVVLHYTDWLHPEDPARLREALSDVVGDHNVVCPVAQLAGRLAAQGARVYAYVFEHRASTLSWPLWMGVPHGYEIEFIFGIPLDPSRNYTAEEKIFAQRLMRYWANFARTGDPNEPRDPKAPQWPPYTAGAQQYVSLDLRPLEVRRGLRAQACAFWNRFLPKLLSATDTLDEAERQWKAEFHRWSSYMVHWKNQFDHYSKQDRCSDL
Outline: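 Human AChE at about 50 pM was preincubated for 5 min at 20 °C with compound (DMSO stock) and Ellman's reagent in 0.1 M phosphate buffer, pH 8.0, with 1% final DMSO. Acetylthiocholine iodide was then added and A412 followed for 1 min. Residual activity = (vi − b)/(vo − b), with b a blank lacking enzyme. IC50 used at least seven concentrations.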

Chain of Cholinesterase (P06276 whole entry): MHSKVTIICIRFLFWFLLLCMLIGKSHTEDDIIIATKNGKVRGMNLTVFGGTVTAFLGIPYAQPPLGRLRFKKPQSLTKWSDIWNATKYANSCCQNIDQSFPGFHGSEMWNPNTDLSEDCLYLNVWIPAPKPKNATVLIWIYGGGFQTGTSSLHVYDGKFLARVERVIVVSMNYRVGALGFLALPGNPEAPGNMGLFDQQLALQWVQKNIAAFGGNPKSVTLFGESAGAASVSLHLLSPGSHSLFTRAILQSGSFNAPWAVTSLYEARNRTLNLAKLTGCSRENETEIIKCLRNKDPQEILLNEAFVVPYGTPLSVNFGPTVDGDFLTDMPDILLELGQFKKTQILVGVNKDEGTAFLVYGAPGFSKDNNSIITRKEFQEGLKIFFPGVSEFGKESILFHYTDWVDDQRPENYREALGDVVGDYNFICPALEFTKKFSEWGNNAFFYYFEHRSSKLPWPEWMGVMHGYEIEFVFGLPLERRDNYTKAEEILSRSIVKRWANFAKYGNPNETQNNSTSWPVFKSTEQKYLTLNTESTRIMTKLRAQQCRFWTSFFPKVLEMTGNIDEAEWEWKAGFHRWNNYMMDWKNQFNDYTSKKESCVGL

SMILES | IC50 [1] [nM] | other results
CCCCN[C@@H](Cc1c[nH]c2ccccc12)C(=O)NCCC1CCN(CCc2ccccc2)CC1 | 3.8 | –
CCCCN[C@@H](CC(C)C)C(=O)NCCC1CCCCCC1 | 36300 | –
CCCCN[C@@H](Cc1c[nH]c2ccccc12)C(=O)NCCC1CCCCCC1 | 22 | Activity [2]: inactive; Activity [3]: inactive; Activity [4]: Active; Activity [5]: Non-Toxic; Activity [6]: inactive; Activity [7]: inactive
CCCCN[C@@H](Cc1c[nH]c2ccccc12)C(=O)NCCC1CCN(CC2CCN(C)CC2)CC1 | 6600 | IC50 [8]: 29700 nM
CCCCN[C@@H](Cc1c[nH]c2ccccc12)C(=O)NCCC1CCCN(Cc2ccccc2)C1 (mixture of isomers) | 9 | –
CCCCN(CCCC)[C@@H](Cc1c[nH]c2ccccc12)C(=O)N1CCC(Cc2ccccc2)CC1 | 76 | –
CCCCN[C@@H](Cc1c[nH]c2ccccc12)C(=O)NCCC1CCCN(Cc2ccc(OC)cc2)CC1 (mixture of isomers) | 100 | –
CCCCN[C@@H](Cc1c[nH]c2ccccc12)C(=O)NCCC1CCN(c2ccccc2)CC1 | 5.6 | –
CCCCN[C@@H](Cc1c[nH]c2ccccc12)C(=O)NCCC1CCN(Cc2ccccc2)CC1 | 2 | IC50 [8]: 25400 nM
CCCCN[C@@H](Cc1c[nH]c2ccccc12)C(=O)N1CCCC1c1ccccc1 (stereo partly drawn) | 990 | –
CCCCN[C@@H](Cc1ccccc1)C(=O)NCCC1CCCCCC1 | 609 | –
CCCCN[C@@H](Cc1c[nH]c2ccccc12)C(=O)NCCC1CCCN(Cc2ccccc2)CC1 (mixture of isomers) | 2.8 | IC50 [8]: 16000 nM
CCCCN[C@@H](Cc1c[nH]c2ccccc12)C(=O)NCCC1CCCN(Cc2c(F)c(F)cc(F)c2F)CC1 (mixture of isomers) | 5.9 | –
CCCCN[C@@H](Cc1c[nH]c2ccccc12)C(=O)NCCC1CCCC(c2ccccc2)C1 (mixture of isomers) | 6.6 | –

Source: ChEMBL document CHEMBL4706571, “Structure-activity relationship study of tryptophan-based butyrylcholinesterase inhibitors” (Eur J Med Chem, 2020)
